Screening results (PubChem)
MT1-MMP act inh: MT1-MMP (human) activation inhibition. P50281. HT1080 RFP-PRO-GFP cells, GFP/RFP ratio fluorescence, overnight; percent of plate control window, DMSO zero. GFP/RFP ratio change, % at 20 µM. 0.061% of 360,000 active;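 active means GFP/RFP ratio change of at least 30% with cell ATP level not reduced by more than half and red fluorescence within 50% of control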
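Material: RFP-PRO-GFP reporter HT1080 cells. Dosing: single-point 20 µM compound, 1% DMSO. Controls: DMSO and RFP-L50D-GFP cell wells. Timing: cells overnight before dosing, compound overnight, 37 °C, 5% CO2. Measure: GFP/RFP fluorescence ratio.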
MIN6 prolif-1: induces beta-cell replication in MIN6 cells; proliferation, % at 10 µM; 0.29% of 330,000 active; MIN6 cells proliferation, ATPlite luminescence, 48 h; cells starved in 0.2% serum; 100% = growth in 10% serum;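 active means compounds whose signal lies at least 3.5 SD above the mean of all wells on their plate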
MsrA inhibitor: inhibitors of bovine MsrA | purified bovine MsrA, absorbance read-out | inhibition, % at 15.5 µM | 0.75% of 360,000 active; in the data active means inhibition above about 4.5%
SKN-1 inh: C. elegans SKN-1 inhibition; C. elegans VP596 Pgst-4::GFP/RFP ratio, acrylamide-induced, 24 h; inhibition, % at 21.8 µM; 0.49% of 360,000 active; AID 624304;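 active means interference check ratio from 0.5 to 1.5 plus GFP to RFP signal ratio inhibition reaching or exceeding a fixed threshold, cut at about 30% in these data, passing the limit was not always enough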
MsrA act: activators of bovine methionine sulfoxide reductase A; activation, % at 10.6 µM; 0.3% of 360,000 active; AID 602163; purified bovine MsrA, absorbance read-out; in the data active means activation above about 7.5%
DAGLB inhibitor: blocks human DAGLB lipase activity | inhibition, % at 5.17 µM | 0.059% of 340,000 active | Q8NCG7 | HEK293T DAGLB membrane lysate, EnzChek fluorogenic substrate; in the data active means inhibition above about 34%
Target sequence (Q8NCG7 whole entry, looked up): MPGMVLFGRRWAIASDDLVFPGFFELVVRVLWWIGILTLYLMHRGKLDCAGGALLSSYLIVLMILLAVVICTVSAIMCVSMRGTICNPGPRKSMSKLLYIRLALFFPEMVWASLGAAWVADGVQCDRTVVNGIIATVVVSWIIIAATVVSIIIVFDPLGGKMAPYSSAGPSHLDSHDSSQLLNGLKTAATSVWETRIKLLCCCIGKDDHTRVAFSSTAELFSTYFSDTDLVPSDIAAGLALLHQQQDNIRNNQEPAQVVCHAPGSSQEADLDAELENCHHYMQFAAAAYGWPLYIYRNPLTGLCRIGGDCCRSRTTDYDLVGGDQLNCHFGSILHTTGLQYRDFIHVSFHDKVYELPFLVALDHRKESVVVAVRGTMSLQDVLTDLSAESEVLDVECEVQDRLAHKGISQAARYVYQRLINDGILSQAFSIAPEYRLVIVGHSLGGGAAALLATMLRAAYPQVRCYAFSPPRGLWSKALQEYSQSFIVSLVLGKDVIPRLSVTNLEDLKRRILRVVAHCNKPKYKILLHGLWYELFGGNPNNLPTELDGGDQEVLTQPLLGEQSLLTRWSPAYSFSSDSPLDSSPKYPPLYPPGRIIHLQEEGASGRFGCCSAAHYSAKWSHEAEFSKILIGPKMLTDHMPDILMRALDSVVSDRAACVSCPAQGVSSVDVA
MIN6 prolif-2: confirmation of inducers of beta-cell replication in MIN6 cells | shares compounds with MIN6 prolif-1 | MIN6 beta-cell proliferation, ATPlite luminescence, 48 h; cells kept in 0.2% serum; scaled between 0.2% and 10% serum | proliferation increase, % at 50 µM | 920 tested, under 10 active | AID 463095;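 active means proliferation increase above 40% at any of the four tested concentrations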
Each line names hits and unclear results; the compound was inactive in the other large screens (follow-up assays come after a bar, where shown). Sampled rows, rich in hits. Any-hit rate of the full collection: about 1.8%.

CNc1nc(Oc2ccc(=O)n(C)n2)nc(N2CCOCC2)n1	MIN6 prolif-1 10.8 | MIN6 prolif-2 inactive
COC(=O)c1ccc(S(=O)(=O)NCc2cccc(OC)c2)n1C	MIN6 prolif-1 5.5 | MIN6 prolif-2 inactive
CC(C)C[C@H]1COc2cc(NCCCN3CCOCC3)ccc2S(=O)(=O)N1	none (no result: MT1-MMP act inh, MIN6 prolif-1, SKN-1 inh, MsrA act, DAGLB inhibitor)
C[C@@H]1CN([C@@H](C)CO)C(=O)c2cc(Br)cnc2O[C@@H]1CN(C)Cc1ccccn1	none (no result: MT1-MMP act inh, MIN6 prolif-1, SKN-1 inh, MsrA act, DAGLB inhibitor)
COc1ccc(CCN(C)C(=O)c2cc(-c3ccccc3)nc3ccc(C)cc23)cc1OC	MIN6 prolif-1 11 | MIN6 prolif-2 inactive
CCCSc1nnc(NC(=O)CSc2sc3c(O)cc(=O)[nH]c3c2C#N)s1	none
COc1ccc(/C=N/NC(=O)CN(Cc2ccccc2)S(=O)(=O)c2ccc3c(c2)OCCO3)cc1	none
C[C@@H]1CN(S(=O)(=O)C(C)(C)C)[C@@H](CCO)/C1=C\CCO	none (no result: MT1-MMP act inh, MIN6 prolif-1, SKN-1 inh, MsrA act, DAGLB inhibitor)
Cc1ccc2nc(CN(C)C(=O)[C@@H](Cc3ccccc3)NC(=O)[C@H]3O[C@@H](n4cnc(C(N)=O)n4)[C@H](O)[C@@H]3O)[nH]c2c1	none (no result: MT1-MMP act inh, MIN6 prolif-1, SKN-1 inh, MsrA act, DAGLB inhibitor)
CCOC(=O)C1=C(C)NC(=O)NC1c1ccc(OC(=O)c2ccco2)c(OC)c1 (stereo not drawn)	MIN6 prolif-1 4.7 | MIN6 prolif-2 inactive
CCOc1ccc2ncc(S(=O)(=O)c3ccccc3)c(N3CCC4(CC3)OCCO4)c2c1	MIN6 prolif-1 0.0 (no result: MT1-MMP act inh, SKN-1 inh, MsrA act, DAGLB inhibitor) | MIN6 prolif-2 inactive
CC12CCCCN1CCCc1c2[nH]c2ccccc12 (stereo not drawn)	MIN6 prolif-1 5.5 | MIN6 prolif-2 inactive
CCNc1nc(Oc2ccc(=O)n(C)n2)nc(N2CCOCC2)n1	none
COc1ccc(N2C(=NC(=O)C3CC3)SC3CS(=O)(=O)CC32)cc1Cl (stereo not drawn)	MIN6 prolif-1 11.4 | MIN6 prolif-2 inactive
COc1ccc(C(=O)c2[nH]c(N)c(C(=O)NCCc3c[nH]c4ccccc34)c2-c2ccccc2C(F)(F)F)cc1	none (no result: MT1-MMP act inh, MIN6 prolif-1, SKN-1 inh, MsrA act, DAGLB inhibitor)
COC(=O)[C@]12CCCCC=C1N(Cc1ccc3c(c1)OCO3)C(=O)[C@H](CC(=O)N1CCCCC1)C2	none (no result: MIN6 prolif-1, MsrA act, DAGLB inhibitor)
CN(C)C(CNC(=S)Nc1ccccc1)c1cccnc1 (stereo not drawn)	none
S=C(NN=C1CCCCC1=NNC(=S)N1CCOCC1)N1CCOCC1	none (no result: MT1-MMP act inh, MIN6 prolif-1, SKN-1 inh, MsrA act, DAGLB inhibitor)
Cc1ccc(CNC(=O)C2CCCN(C(=O)Nc3ccc(F)cc3)C2)cc1 (stereo not drawn)	MIN6 prolif-1 10 | MIN6 prolif-2 inactive
O=C(N/N=C\c1cccnc1)c1ccc(Br)s1	none
Cc1ccc(NC(=O)N2CC(C)OC(C)C2)cc1[N+](=O)[O-] (stereo not drawn)	none (no result: MT1-MMP act inh, MIN6 prolif-1, SKN-1 inh, MsrA act, DAGLB inhibitor)
C=CCOn1c(C)c(C(C)=O)c2c3no[n+]([O-])c3ccc21	MIN6 prolif-1 7.6 | MIN6 prolif-2 inactive
C=CCNC(=O)c1onc(CSc2ccccc2CC)c1C(=O)O	MIN6 prolif-1 12.0 | MIN6 prolif-2 inactive
COc1ccc(/C=C(\C#N)C(=O)Nc2ccc3[nH]c(=O)[nH]c3c2)cc1	none
C=CCCC1CN(Cc2ccc(OC)cc2)S(=O)(=O)c2c(Oc3cc(C)c(C)c(C)c3)cccc2O1 (stereo not drawn)	none (no result: MT1-MMP act inh, MIN6 prolif-1, SKN-1 inh, MsrA act, DAGLB inhibitor)
Cc1cc(=O)[nH]c(SCC(=O)NCc2ccc3c(c2)OCO3)n1	none
COc1ccc(NC(=O)CN(C)C(=O)c2c(C)nn(Cc3ccccc3)c2C)cc1	none
Cc1ccc(C)c(OC(=O)c2cccnc2Cl)c1C	none
CCN(CC(=O)NCc1ccc(F)cc1)C(=O)c1ccc(Cl)cc1	none
COc1ccc(C(=O)NCCCNC(=O)c2cnccn2)cc1Br	MIN6 prolif-1 9.2 | MIN6 prolif-2 inactive
CS(=O)(=O)N1CCC(C(=O)Nc2ccc(F)cc2F)CC1	MIN6 prolif-1 5.7 | MIN6 prolif-2 inactive
CCc1onc(C)c1C(=O)O	MIN6 prolif-1 7.5 | MIN6 prolif-2 inactive
CS(=O)(=O)c1[nH]nc(-c2ccccc2Cl)c1C#N	none (no result: DAGLB inhibitor)
COCCOC(=O)c1c(C)oc2ccc(NS(=O)(=O)c3ccccc3)cc12	MIN6 prolif-1 5.0 | MIN6 prolif-2 inactive
CC(=O)Nc1cc(C(=O)N(C)Cc2ccccc2)ccc1S(=O)(=O)c1ccc(C)cc1	MIN6 prolif-1 13.3 | MIN6 prolif-2 inactive
COc1ccc(OC)c(C2=C/C(=C/c3ccccn3)C(=O)O2)c1	none
COc1ccccc1CCC(=O)Nc1ccc(S(=O)(=O)Nc2nccs2)cc1	MIN6 prolif-1 13 | MIN6 prolif-2 inactive
CCNC(=S)N1CCc2ccccc2C1	none (no result: DAGLB inhibitor)
CCC(C)NC(=O)CCSc1ccc(C)cc1 (stereo not drawn)	MIN6 prolif-1 0.0 | MIN6 prolif-2 inactive
COC(=O)[C@]12C[C@H](CC(=O)NCCc3ccccc3OC)C(=O)N(Cc3ccc4c(c3)OCO4)C1=C[C@H](COCc1ccccc1)O[C@@H]2C	none (no result: MT1-MMP act inh, MIN6 prolif-1, SKN-1 inh, MsrA act, DAGLB inhibitor)
Cc1noc(C)c1COc1ccccc1C(=O)Nc1cccc(S(=O)(=O)N(C)C)c1	MIN6 prolif-1 13.9 | MIN6 prolif-2 inactive
Cc1cc(/C=C2\NC(=S)N(C)C2=O)ccc1N1CCCC1	none
CC1CCN(CCOc2ccccc2-c2ccccc2)CC1	MIN6 prolif-1 0.0 | MIN6 prolif-2 inactive
O=C(N/N=C/c1cccnc1)c1cc(-c2cccs2)nc2ccccc12	none
Cn1c2ccccc2n2c(=O)c(Cl)c(-c3ccccc3)c(C#N)c12	MIN6 prolif-1 7.9 | MIN6 prolif-2 inactive
O=C(COC(=O)c1ccc2[nH]c3c(c2c1)CCCC3)Nc1ccccc1Cl	MIN6 prolif-1 9.6 | MIN6 prolif-2 inactive
CCOC(=O)C1CCN(c2cc3c(cc2NC(=O)c2ccccc2Cl)n(C)c(=O)n3C)CC1	MIN6 prolif-1 15 | MIN6 prolif-2 inactive
COc1cc2nc(Cl)nc(N3CCCCC3)c2cc1OC	MIN6 prolif-1 7.6 | MIN6 prolif-2 inactive
O=C(c1ccc(-n2ccnc2)cc1)N1CCCC(CO)(Cc2cccc(Cl)c2)C1 (stereo not drawn)	MIN6 prolif-1 16.0 | MIN6 prolif-2 inactive
CCc1cc2c(nc1CC)CCCN2S(=O)(=O)c1ccccc1C	none (no result: MT1-MMP act inh, MIN6 prolif-1, SKN-1 inh, MsrA act, DAGLB inhibitor)
CCNC(=S)Nc1cc(C)ccn1	MIN6 prolif-1 0.0 | MIN6 prolif-2 inactive
C/C(=N\NC(=O)c1ccccn1)C12CC3CC(CC(C3)C1)C2	MIN6 prolif-1 6.6 | MIN6 prolif-2 inactive
CNS(=O)(=O)c1cccc(C(=O)OCC(=O)/C=C2/N(C)c3ccccc3C2(C)C)c1	none
CCOC(=O)c1ccc(NC(=O)CC2SC3=NCCN3C2=O)cc1 (stereo not drawn)	MIN6 prolif-1 5.8 | MIN6 prolif-2 inactive
COc1ccccc1N1CCN(C(=O)c2cc3c(=O)n4ccccc4nc3s2)CC1	MIN6 prolif-1 13.5 | MIN6 prolif-2 inactive
N/C(=N\OC(=O)C12CC3CC(CC(C3)C1)C2)c1ccccn1	none
COc1cccc(-c2cc(NC=O)c3ncc(-c4cccc(C(=O)NCCN(C)C)c4)n3c2)c1	none (no result: MIN6 prolif-1, DAGLB inhibitor)
